# Measurements from ChEMBL document CHEMBL1821585, “Fluorinated cannabinoid CB2 receptor ligands: synthesis and in vitro binding characteristics of 2-oxoquinoline derivatives” (Bioorg Med Chem, 2011).
# Biological target: T1, Cannabinoid receptor 1 (Homo sapiens, UniProt P21554)
# Experiment: Displacement of [3H]CP-55940 from human CB1 receptor expressed in human U87 cells after 1 hr by scintillation counting
# Type: cell-based, U-87MG ATCC
# Outline: (§1)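 Membranes from lentivirally transduced U87 glioblastoma cells stably expressing hCB1 or hCB2, sorted on an mKateS158A co-reporter. Cells at 80–90% confluence were homogenised in 50 mM Tris-HCl, 5 mM MgCl2, 2.5 mM EDTA, pH 7.4. Aliquots of 30–50 μg protein were incubated 1 h at 4°C with 2.8 nM [3H]CP-55,940 plus graded compound concentrations, then GF/C-filtered. Ki was derived from the competition curves.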
# T1 sequence (P21554 whole entry): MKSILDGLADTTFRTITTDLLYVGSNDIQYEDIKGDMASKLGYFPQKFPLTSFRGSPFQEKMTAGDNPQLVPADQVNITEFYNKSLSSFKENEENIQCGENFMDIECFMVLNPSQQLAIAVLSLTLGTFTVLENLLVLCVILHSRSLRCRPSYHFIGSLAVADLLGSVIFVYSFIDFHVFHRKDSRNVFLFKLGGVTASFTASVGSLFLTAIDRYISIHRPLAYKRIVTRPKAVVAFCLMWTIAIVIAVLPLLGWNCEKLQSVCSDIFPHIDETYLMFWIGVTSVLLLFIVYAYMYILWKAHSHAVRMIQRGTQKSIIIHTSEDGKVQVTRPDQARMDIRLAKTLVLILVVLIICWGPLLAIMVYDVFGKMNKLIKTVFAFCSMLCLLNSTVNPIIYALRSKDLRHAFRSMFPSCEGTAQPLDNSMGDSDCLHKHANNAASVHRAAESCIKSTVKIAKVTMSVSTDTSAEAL
row,SMILES,Ki [µM]
1,COc1ccc2cc(C(=O)NCC(F)c3ccccc3)c(=O)[nH]c2c1OC (centres undefined),> 10
2,CCCCOc1c(OC)ccc2cc(C(=O)NCC(F)c3ccccc3)c(=O)[nH]c12 (centres undefined),> 10
3,CCCCOc1c(OC)ccc2cc(C(=O)NCCF)c(=O)[nH]c12,> 10
4,CCCCOc1c(OC)ccc2cc(C(=O)NCc3cn(CCF)nn3)c(=O)[nH]c12,> 10
5,CCCCOc1c(OC)ccc2cc(C(=O)NCCCF)c(=O)[nH]c12,> 10
6,COc1ccc2cc(C(=O)NCCc3ccc(F)cc3)c(=O)[nH]c2c1OC,> 10
7,CCCCOc1c(OC)ccc2cc(C(=O)NCc3ccc(F)cc3)c(=O)[nH]c12,> 10
8,CCCCOc1c(OC)ccc2cc(C(=O)NCCc3cn(CCF)nn3)c(=O)[nH]c12,> 10
9,CCCCOc1c(OC)ccc2cc(C(=O)NCCc3ccc(F)cc3)c(=O)[nH]c12,> 10
10,CCCCOc1c(OC)c([N+](=O)[O-])cc2cc(C(=O)NCCc3ccc(F)cc3)c(=O)[nH]c12,> 10
11,COc1ccc2cc(C(=O)NCc3ccc(F)cc3)c(=O)[nH]c2c1OC,> 10
12,COc1ccc2cc(C(=O)NCCF)c(=O)[nH]c2c1OC,> 10

# Biological target: T2, Cannabinoid receptor 2 (Homo sapiens, UniProt P34972)
# Experiment: Displacement of [3H]CP-55940 from human CB2 receptor expressed in human U87 cells after 1 hr by scintillation counting
# Type: cell-based, U-87MG ATCC
# Outline: as §1
# T2 sequence (P34972 whole entry): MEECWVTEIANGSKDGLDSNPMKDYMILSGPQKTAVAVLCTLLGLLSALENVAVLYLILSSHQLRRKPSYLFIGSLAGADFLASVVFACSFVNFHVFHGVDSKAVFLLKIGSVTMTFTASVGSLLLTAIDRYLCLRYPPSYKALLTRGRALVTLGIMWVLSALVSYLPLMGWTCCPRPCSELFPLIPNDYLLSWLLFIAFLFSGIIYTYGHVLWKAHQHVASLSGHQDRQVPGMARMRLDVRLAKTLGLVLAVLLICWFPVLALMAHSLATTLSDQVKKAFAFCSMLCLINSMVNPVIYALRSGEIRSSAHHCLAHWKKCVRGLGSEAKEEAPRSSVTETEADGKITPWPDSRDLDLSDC
row,SMILES,Ki [µM]
1,COc1ccc2cc(C(=O)NCC(F)c3ccccc3)c(=O)[nH]c2c1OC (centres undefined),0.022
2,CCCCOc1c(OC)ccc2cc(C(=O)NCC(F)c3ccccc3)c(=O)[nH]c12 (centres undefined),0.0008
3,CCCCOc1c(OC)ccc2cc(C(=O)NCCF)c(=O)[nH]c12,0.486
4,CCCCOc1c(OC)ccc2cc(C(=O)NCc3cn(CCF)nn3)c(=O)[nH]c12,0.62
5,CCCCOc1c(OC)ccc2cc(C(=O)NCCCF)c(=O)[nH]c12,0.058
6,COc1ccc2cc(C(=O)NCCc3ccc(F)cc3)c(=O)[nH]c2c1OC,0.005
7,CCCCOc1c(OC)ccc2cc(C(=O)NCc3ccc(F)cc3)c(=O)[nH]c12,0.0028
8,CCCCOc1c(OC)ccc2cc(C(=O)NCCc3cn(CCF)nn3)c(=O)[nH]c12,2.4
9,CCCCOc1c(OC)ccc2cc(C(=O)NCCc3ccc(F)cc3)c(=O)[nH]c12,0.0024
10,CCCCOc1c(OC)c([N+](=O)[O-])cc2cc(C(=O)NCCc3ccc(F)cc3)c(=O)[nH]c12,0.0014
11,COc1ccc2cc(C(=O)NCc3ccc(F)cc3)c(=O)[nH]c2c1OC,> 10
12,COc1ccc2cc(C(=O)NCCF)c(=O)[nH]c2c1OC,> 10

# Biological target: T2, Cannabinoid receptor 2
# Experiment: Binding affinity to CB2 receptor
SMILES,Ki [nM],IC50 [µM]
CCCCCOc1c(OC)ccc2cc(C(=O)NCCc3ccncc3)c(=O)[nH]c12,0.01,–
CCCCOc1c(OC)ccc2cc(C(=O)O)c(=O)[nH]c12,0.032,–
COc1ccc2c(c1)c(CCN1CCOCC1)c(C)n2C(=O)c1cccc(Cl)c1Cl,14,–
CCCCCc1cc2cc(C(=O)OC)c(=O)[nH]c2c(O)c1OC,0.014,–
CCCCCCC(C)(C)c1cc(OC)c(C2CCCC(C)(O)C2)c(OC)c1 (centres undefined),23,–
CCCCCc1cc2cc(C(=O)NCCc3ccc(F)cc3)c(=O)n(C)c2c(O)c1OC,0.043,–
CCCCCc1cc2cc(C(=O)NCCc3ccc(F)cc3)c(=O)[nH]c2c(O)c1OC,0.036,–
CCCCOc1c(OC)ccc2cc(C(=O)NCCc3ccc(N)cc3)c(=O)[nH]c12,22.3,0.00158

# Organism: Homo sapiens
# Experiment: Selectivity ratio of Ki for human CB1 receptor to Ki for human CB2 receptor
row,SMILES,Ratio Ki
1,COc1ccc2cc(C(=O)NCC(F)c3ccccc3)c(=O)[nH]c2c1OC (centres undefined),> 454
2,CCCCOc1c(OC)ccc2cc(C(=O)NCC(F)c3ccccc3)c(=O)[nH]c12 (centres undefined),> 12500
3,CCCCOc1c(OC)ccc2cc(C(=O)NCCF)c(=O)[nH]c12,> 20.5
4,CCCCOc1c(OC)ccc2cc(C(=O)NCc3cn(CCF)nn3)c(=O)[nH]c12,> 16
5,CCCCOc1c(OC)ccc2cc(C(=O)NCCCF)c(=O)[nH]c12,> 172
6,CCCCOc1c(OC)ccc2cc(C(=O)NCc3ccc(F)cc3)c(=O)[nH]c12,> 3570
7,CCCCOc1c(OC)ccc2cc(C(=O)NCCc3cn(CCF)nn3)c(=O)[nH]c12,> 4
8,CCCCOc1c(OC)ccc2cc(C(=O)NCCc3ccc(F)cc3)c(=O)[nH]c12,> 4170
9,CCCCOc1c(OC)c([N+](=O)[O-])cc2cc(C(=O)NCCc3ccc(F)cc3)c(=O)[nH]c12,> 7140
10,COc1ccc2cc(C(=O)NCc3ccc(F)cc3)c(=O)[nH]c2c1OC,> 1
11,COc1ccc2cc(C(=O)NCCF)c(=O)[nH]c2c1OC,> 1

# Test system: not listed separately
# Experiment: Selectivity ratio of Ki for CB1 receptor to Ki for CB2 receptor
row,SMILES,Ratio Ki
1,CCCCCOc1c(OC)ccc2cc(C(=O)NCCc3ccncc3)c(=O)[nH]c12,20800
2,CCCCCC(C)(C)c1cc(OC)c2c(c1)OC(C)(C)[C@@H]1CCC(C)=C[C@@H]21,170
3,CCCOc1c(OC)ccc2cc(C(=O)NCCc3ccc(F)cc3)c(=O)[nH]c12,16000
4,Cc1ccc(Cn2nc(C(=O)N[C@@H]3C(C)(C)[C@@H]4CC[C@@]3(C)C4)cc2-c2ccc(Cl)c(C)c2)cc1,32
5,CCCCOc1c(OC)ccc2cc(C(=O)O)c(=O)[nH]c12,28300
6,COc1ccc2c(c1)c(CCN1CCOCC1)c(C)n2C(=O)c1cccc(Cl)c1Cl,146
7,CCCCCc1cc2cc(C(=O)OC)c(=O)[nH]c2c(O)c1OC,262000
8,CCCCCCC(C)(C)c1cc(OC)c(C2CCCC(C)(O)C2)c(OC)c1 (centres undefined),220
9,CCCCCc1cc2cc(C(=O)NCCc3ccc(F)cc3)c(=O)n(C)c2c(O)c1OC,20100
10,CCCCCOc1c(OC)ccc2cc(C(=O)NCCN3CCOCC3)c(=O)n(C)c12,11000
11,CCCCCc1cc2cc(C(=O)NCCc3ccc(F)cc3)c(=O)[nH]c2c(O)c1OC,66600
12,Cc1c(C(=O)NN2CCCCC2)nn(-c2ccc(Cl)cc2Cl)c1-c1ccc(Cl)cc1,32

# Biological target: T1, Cannabinoid receptor 1
# Experiment: Binding affinity to CB1 receptor
row,SMILES,Ki [µM]
1,CCCCCCC(C)(C)c1cc(OC)c(C2CCCC(C)(O)C2)c(OC)c1 (centres undefined),5.05
2,CCCCCc1cc2cc(C(=O)NCCc3ccc(F)cc3)c(=O)n(C)c2c(O)c1OC,864
3,CCCCCc1cc2cc(C(=O)NCCc3ccc(F)cc3)c(=O)[nH]c2c(O)c1OC,2400
